# Experiments:
# Assay type in all cases: functional, cell-based
# HL-60 = experiment: Cytotoxicity against human HL60 cells after 48 hrs by MTT assay; settings: HL-60, 48 h
# Summary of the method: (§1)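 Cells seeded in 96-well plates 12 h before dosing, then continuously exposed to a range of compound concentrations for 48 h. MTT added for a further 4 h, then 20% SDS added and left 12 h at room temperature. OD read at 595 nm. IC50 calculated by the Reed and Muench method.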
# SW480 = experiment: Cytotoxicity against human SW480 cells after 48 hrs by MTT assay; settings: SW480, 48 h; summary of the method: as §1
# SMMC-7721 = experiment: Cytotoxicity against human SMMC7721 cells after 48 hrs by MTT assay; settings: SMMC-7721, 48 h; summary of the method: as §1
# A549 = experiment: Cytotoxicity against human A549 cells after 48 hrs by MTT assay; settings: A549, 48 h; summary of the method: as §1
# MCF7 = experiment: Cytotoxicity against human MCF7 cells after 48 hrs by MTT assay; settings: MCF7, 48 h; summary of the method: as §1
smiles,measurement,setting,value
C[C@@H]1CC[C@]2(C(=O)O)CC[C@]3(C)C(=CC[C@@H]4[C@@]5(C)C(CO)=CC(C)(C)[C@@H]5CC[C@]43C)[C@@H]2[C@]1(C)O [HYPTASIENIC ACID],IC50,HL-60,15.5 µM
same,IC50,SW480,10.9 µM
same,IC50,SMMC-7721,21 µM
same,IC50,A549,24.7 µM
same,IC50,MCF7,> 40 µM
C/C=C(\C)C(=O)O[C@@H]1C/C(C)=C/CC[C@@]2(C)O[C@@H]2[C@@H](OC(=O)C(C)C(C)OC(C)=O)[C@H]1C(C)C (stereo not given in full) [TRIJUGIN I],IC50,HL-60,17.1 µM
same,IC50,SW480,24.9 µM
same,IC50,SMMC-7721,34 µM
same,IC50,A549,> 40 µM
same,IC50,MCF7,> 40 µM

# Source: ChEMBL document CHEMBL1165996, “Terpenoids from Salvia trijuga” (J Nat Prod, 2010)
